Experimental data published in article PMC12139872 (bioRxiv, 2025).

What was measured:
MOLM-13 = test: Cytotoxicity of antioxidants; assay type: cell-based; settings: 72-hour treatment
Procedure, shortened: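 Each antioxidant (GSH, GSSG, tocopherol, ascorbate) was dissolved in sterile water and applied alone to MOLM-13 cells.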

[1] = molecular target: T1, human glutathione reductase (GSR) (Homo sapiens, UniProt P00390); test: Differential scanning fluorometry; assay type: binding; settings: 5 μM GSR, 20 μM compound
T1 sequence (P00390 44-522): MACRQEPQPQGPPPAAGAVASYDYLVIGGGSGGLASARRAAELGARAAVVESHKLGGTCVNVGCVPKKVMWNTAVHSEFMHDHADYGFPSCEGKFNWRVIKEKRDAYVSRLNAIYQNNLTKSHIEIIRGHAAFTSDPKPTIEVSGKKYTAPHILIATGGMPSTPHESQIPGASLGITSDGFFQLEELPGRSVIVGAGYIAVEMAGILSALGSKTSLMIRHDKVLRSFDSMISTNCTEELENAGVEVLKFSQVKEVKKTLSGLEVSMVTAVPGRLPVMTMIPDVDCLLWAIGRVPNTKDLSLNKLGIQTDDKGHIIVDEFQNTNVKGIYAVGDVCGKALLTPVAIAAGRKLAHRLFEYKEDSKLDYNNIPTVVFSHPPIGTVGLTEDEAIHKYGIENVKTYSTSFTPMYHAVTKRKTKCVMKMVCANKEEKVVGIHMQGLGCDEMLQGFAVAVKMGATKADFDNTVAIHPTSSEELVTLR
Procedure, shortened: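 Human GSR (5 µM final), compound (20 µM final) and 5X SYPRO Orange were combined in 20 mM HEPES pH 7.4, 100 mM NaCl, 1% DMSO. Controls: no protein, compound fluorescence, plate autofluorescence, plus 2-AAPA as positive control. Plates were heated from 25 to 95 °C at 1-min steps with FRET-channel readout. Tm was taken from the dRFU derivative, and significance was tested by Student's t-test.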

| Compound | concentrations at which antioxidant is toxic to MOLM-13 (MOLM-13) | toxicity of exogenously supplemented antioxidant to MOLM-13 (in words) (MOLM-13) | also measured |
| --- | --- | --- | --- |
| O=C1O[C@H]([C@@H](O)CO)C(O)=C1O [ascorbate] | > 15.63 µM | – | – |
| N[C@@H](CCC(=O)N[C@@H](CS)C(=O)NCC(=O)O)C(=O)O [GSH, reduced glutathione] | – | not toxic | – |
| Cc1c(C)c2c(c(C)c1O)CC[C@@](C)(CCC[C@H](C)CCC[C@H](C)CCCC(C)C)O2 [tocopherol] | higher than 62.5 μM | – | – |
| CC(=O)NC(CSC(=S)Nc1ccc(NC(=S)SCC(NC(C)=O)C(=O)O)cc1)C(=O)O (centres unmarked) [Compound 2-AAPA, 2-AAPA] | – | – | change in melting temperature (Tm) of GSR [1]: significantly changed the melting temperature |
| oxidized glutathione [GSSG] | – | not toxic | – |
